The subject of data set [1] is Mycobacterium tuberculosis. Put plainly: Activity of Mycobacterium tuberculosis CYP142A1 assessed as compound oxidation at 50 uM incubated for 1 hr at 25 degC by GC-MS method. A digest of the protocol: (§1)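 Each P450 (250 nM) was incubated with 50 μM substrate, 5 μg catalase, 50 μg/mL ferredoxin, 0.16 U/mL ferredoxin-NADP+ reductase, and an NADPH-regenerating system (1 mM glucose-6-phosphate, 2.4 U/mL G6P dehydrogenase, 5 mM MgCl2, 800 μM NADP+). Buffer was 50 mM potassium phosphate pH 7.5, 25 °C, 1 h. Quenched with HCl, extracted into hexanes, TMS-derivatised, GC-MS. Controls lacked P450 or NADPH.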

Data set [2] relates to Mycobacterium tuberculosis. The data set can be described thus: Activity of Mycobacterium tuberculosis CYP124A1 assessed as compound oxidation at 50 uM incubated for 1 hr at 25 degC by GC-MS method. A digest of the protocol: as §1
In data set [3] the test system is Mycobacterium tuberculosis. Put plainly: Binding affinity to Mycobacterium tuberculosis CYP142A1 assessed as type 1 binding mode at 0.05 to 0.2 uM by UV-visible spectrophotometry. A digest of the protocol: (§2)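 Spectral titration of each P450 with steroid solubilised in methyl β-cyclodextrin. Ligand-induced low-spin/high-spin shifts were followed in the Soret region and at ~650 nm to assign binding type. Absolute spectra of the P450–steroid complexes were also examined.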

Data set [4] concerns Mycobacterium tuberculosis. Put plainly: Activity of Mycobacterium tuberculosis CYP124A1 assessed as relative apparent turnover number at 50 uM incubated for 1 hr at 25 degC by GC-MS method relative to cholesterol.
The test system of data set [5] is Mycobacterium tuberculosis. The data set can be described thus: Activity of Mycobacterium tuberculosis CYP142A1 assessed as relative apparent turnover number at 50 uM incubated for 1 hr at 25 degC by GC-MS method relative to cholesterol.
Data set [6] concerns Mycobacterium tuberculosis. Put plainly: Binding affinity to Mycobacterium tuberculosis CYP124A1 assessed as type 1 binding mode at 0.05 to 0.2 uM by UV-visible spectrophotometry. In outline: as §2
Data set [7] deals with T1, Steroid C26-monooxygenase (Mycobacterium tuberculosis, UniProt P9WPP1).
T1 sequence (P9WPP1 whole entry): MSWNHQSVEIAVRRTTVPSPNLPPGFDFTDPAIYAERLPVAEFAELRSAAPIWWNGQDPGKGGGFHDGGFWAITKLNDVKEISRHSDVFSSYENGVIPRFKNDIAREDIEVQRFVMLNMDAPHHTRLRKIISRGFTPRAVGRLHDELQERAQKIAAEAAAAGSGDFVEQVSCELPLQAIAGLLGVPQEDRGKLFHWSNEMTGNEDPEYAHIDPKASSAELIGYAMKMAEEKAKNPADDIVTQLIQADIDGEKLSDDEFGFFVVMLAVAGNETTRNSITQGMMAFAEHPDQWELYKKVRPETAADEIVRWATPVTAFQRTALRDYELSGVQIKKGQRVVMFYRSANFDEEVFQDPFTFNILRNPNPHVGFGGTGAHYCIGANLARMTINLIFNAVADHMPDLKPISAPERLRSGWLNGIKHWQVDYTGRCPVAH
Put plainly: Activity of Mycobacterium tuberculosis CYP125A1 assessed as relative apparent turnover number at 50 uM incubated for 1 hr at 25 degC by GC-MS method relative to cholesterol.

Data set [8] addresses T1, Steroid C26-monooxygenase. The data set can be described thus: Binding affinity to Mycobacterium tuberculosis CYP125A1 assessed as type 1 binding mode at 0.05 to 0.2 uM by UV-visible spectrophotometry. In outline: as §2
Data set [9] deals with Mycobacterium tuberculosis. The data set can be described thus: Activity of Mycobacterium tuberculosis CYP124A1 assessed as apparent turnover number at 50 uM incubated for 1 hr at 25 degC by GC-MS method. In outline: as §1
For data set [10], the system named is Mycobacterium tuberculosis. The data set can be described thus: Activity of Mycobacterium tuberculosis CYP142A1 assessed as apparent turnover number at 50 uM incubated for 1 hr at 25 degC by GC-MS method. In outline: as §1
Data set [11] addresses T1, Steroid C26-monooxygenase. Put plainly: Activity of Mycobacterium tuberculosis CYP125A1 assessed as apparent turnover number at 50 uM incubated for 1 hr at 25 degC by GC-MS method. A digest of the protocol:
as §1

In data set [12] the target is T1, Steroid C26-monooxygenase. The data set can be described thus: Binding affinity to Mycobacterium tuberculosis CYP125A1 assessed as type 1a binding mode at > 0.05 to 0.2 uM by UV-visible spectrophotometry. A digest of the protocol:
as §2

The source made the active and inactive calls. The calls are words filed in the database; no cut-off is given here.

In the case of `CC(Cl)CCC[C@@H](C)[C@H]1CC[C@H]2[C@@H]3CCC4=CC(=O)CC[C@]4(C)[C@H]3CC[C@]12C` (mixture of isomers), the outcome in [1] and in [2] was Active.

Take `CSCCC[C@@H](C)[C@H]1CC[C@H]2[C@@H]3CCC4=CC(=O)CC[C@]4(C)[C@H]3CC[C@]12C`: the outcome in [1] and in [2] was Active.

For `CC(Br)CCC[C@@H](C)[C@H]1CC[C@H]2[C@@H]3CC=C4C[C@@H](O)CC[C@]4(C)[C@H]3CC[C@]12C` (mixture of isomers), the outcome in [3] and in [6] was Active. Further, the Activity in data set [4] is 67.3%; in [5], 107%; in [7], 65.1%; in [8], “Active”. Besides, the Kcat(app) came to 0.0168 s⁻¹ in [9], 0.299 s⁻¹ in data set [10] and 0.3037 s⁻¹ in data set [11].

With `C[C@H](CCCBr)[C@H]1CC[C@H]2[C@@H]3CCC4=CC(=O)CC[C@]4(C)[C@H]3CC[C@]12C`, the result in data set [1] and in [2] was Active.

Regarding `CCC(C)CCC[C@@H](C)[C@H]1CC[C@H]2[C@@H]3CCC4=CC(=O)CC[C@]4(C)[C@H]3CC[C@]12C` (mixture of isomers), the result in [1] and in data set [2] was Active.

Consider `CSCCC[C@@H](C)[C@H]1CC[C@H]2[C@@H]3CC=C4C[C@@H](O)CC[C@]4(C)[C@H]3CC[C@]12C`, for which the result in data set [3] and in data set [6] was Active. The result in [12] was Active.

With `CCCCC[C@@H](C)[C@H]1CC[C@H]2[C@@H]3CCC4=CC(=O)CC[C@]4(C)[C@H]3CC[C@]12C`, the outcome in [1] and in data set [2] was Active.

With `CCC(C)CCC[C@@H](C)[C@H]1CC[C@H]2[C@@H]3CC=C4C[C@@H](O)CC[C@]4(C)[C@H]3CC[C@]12C` (mixture of isomers), the result in [3] and in data set [6] was Active. Also, the figures for the Activity in data set [5], in [7] and in data set [8] were 58.7%, 68.1% and “Active”, respectively. Moreover, the figures for the Kcat(app) in [10] and in data set [11] were 0.163 s⁻¹ and 0.317 s⁻¹, respectively.

Consider `CC(C)CCC[C@@H](C)[C@H]1CC[C@H]2[C@@H]3CC=C4C[C@@H](O)CC[C@]4(C)[C@H]3CC[C@]12C` [CHOLESTEROL], for which the result in [3] and in data set [6] was Active. The outcome in data set [8] was Active. In addition, the values for the Kcat(app) in [9], in [10] and in data set [11] were 0.025 s⁻¹, 0.278 s⁻¹ and 0.467 s⁻¹, respectively.

Take `C=CCCC[C@@H](C)[C@H]1CC[C@H]2[C@@H]3CCC4=CC(=O)CC[C@]4(C)[C@H]3CC[C@]12C`: the result in data set [1] and in [2] was Active.

As to `CC(C)CCC[C@@H](C)[C@H]1CC[C@H]2[C@@H]3CC[C@@H]4C[C@@H](O)CC[C@]4(C)[C@H]3CC[C@]12C` [COPROSTANOL], the result in [3] and in data set [6] was Active. Further, the Activity in data set [4] was 68.4%; in data set [5], 43.1%; in data set [7], 50.9%; in [8], “Active”. Besides, the figures for the Kcat(app) in data set [9], in data set [10] and in data set [11] were 0.0172 s⁻¹, 0.12 s⁻¹ and 0.2373 s⁻¹, respectively.

As for `CCCCC[C@@H](C)[C@H]1CC[C@H]2[C@@H]3CC=C4C[C@@H](O)CC[C@]4(C)[C@H]3CC[C@]12C`, the outcome in data set [3] and in data set [6] was Active. In addition, the Activity in data set [4] is 48.6%; in [5], 11.7%; in [7], 18%; in data set [8], “Active”. Further, the Kcat(app) is 0.0117 s⁻¹ in [9], 0.0317 s⁻¹ in data set [10] and 0.085 s⁻¹ in data set [11].

As for `CC(C)CCC[C@@H](C)[C@H]1CC[C@H]2[C@@H]3CC[C@@H]4CC(=O)CC[C@]4(C)[C@H]3CC[C@]12C`, the outcome in [1] and in [2] was Active.

As for `C[C@H](CCCBr)[C@H]1CC[C@H]2[C@@H]3CC=C4C[C@@H](O)CC[C@]4(C)[C@H]3CC[C@]12C`, the result in data set [3] and in data set [6] was Active. Besides, in data set [12], the outcome was Active.

Regarding `CC(C)=CCC[C@@H](C)[C@H]1CC[C@@]2(C)C3=C(CC[C@]12C)[C@@]1(C)CCC(=O)C(C)(C)[C@@H]1CC3`, the result in data set [1] and in [2] was Active.

Consider `CC(C)=CCC[C@@H](C)[C@H]1CC[C@@]2(C)C3=C(CC[C@]12C)[C@@]1(C)CC[C@H](O)C(C)(C)[C@@H]1CC3` [LANOSTEROL], for which the outcome in data set [3] and in data set [6] was Active. In addition, the Activity in data set [5] is 132%; in [7], 37%; in data set [8] it was “Active”. Further, the values for the Kcat(app) in data set [10] and in data set [11] were 0.368 s⁻¹ and 0.1728 s⁻¹, respectively.

Regarding `CC(C)=CCC[C@@H](C)[C@H]1CC[C@H]2[C@@H]3CCC4=CC(=O)CC[C@]4(C)[C@H]3CC[C@]12C`, the outcome in [1] and in data set [2] was Active.

For the molecule `CC(C)=CCC[C@@H](C)[C@H]1CC[C@H]2[C@@H]3CC=C4C[C@@H](O)CC[C@]4(C)[C@H]3CC[C@]12C` [DESMOSTEROL], the outcome in data set [3] and in data set [6] was Active. Also, the Activity in data set [4] is 91.2%; in data set [5] it was 41.4%; in data set [7] it was 47.5%; in data set [8], “Active”. Besides, the Kcat(app) in [9] was found to be 0.0228 s⁻¹; in data set [10], 0.115 s⁻¹; in [11], 0.2215 s⁻¹.

With `CC(Br)CCC[C@@H](C)[C@H]1CC[C@H]2[C@@H]3CCC4=CC(=O)CC[C@]4(C)[C@H]3CC[C@]12C` (mixture of isomers), the outcome in data set [1] and in data set [2] was Active.

As for `C=C(C)CCC[C@@H](C)[C@H]1CC[C@H]2[C@@H]3CCC4=CC(=O)CC[C@]4(C)[C@H]3CC[C@]12C`, the result in data set [1] and in [2] was Active.

Regarding `CC(Cl)CCC[C@@H](C)[C@H]1CC[C@H]2[C@@H]3CC=C4C[C@@H](O)CC[C@]4(C)[C@H]3CC[C@]12C` (mixture of isomers), the result in data set [3] and in data set [6] was Active. Moreover, the Activity in data set [4] was 29.8%; in data set [5], 53.7%; in [7], 26%; in [8] it was “Active”. Also, the Kcat(app) in data set [9] amounted to 0.0075 s⁻¹; in [10], 0.15 s⁻¹; in data set [11] it was 0.122 s⁻¹.

As for `CC(C)CCC[C@@H](C)[C@H]1CC[C@H]2[C@@H]3CCC4=CC(=O)CC[C@]4(C)[C@H]3CC[C@]12C` [4-CHOLESTEN 3-ONE], the result in data set [3], in data set [6], in data set [1] and in data set [2] was Active. Further, in [8], the outcome was Active.

These data come from ChEMBL document CHEMBL2046332, “Substrate analog studies of the ω-regiospecificity of Mycobacterium tuberculosis cholesterol metabolizing cytochrome P450 enzymes CYP124A1, CYP125A1 and CYP142A1” (Bioorg Med Chem, 2012).
